SENP7 inh: SENP7 protease inhibition; Q9BQF6; recombinant SENP7, Z-RLRGG-aminoluciferin luminescence, 40 min; inhibition, % at 5 µM; actives 1.5% (n = 330,000); AID 434973;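 active = inhibition above about 50% at the single test dose, limit read from the data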
Target sequence (Q9BQF6 706-1050 limits assumed): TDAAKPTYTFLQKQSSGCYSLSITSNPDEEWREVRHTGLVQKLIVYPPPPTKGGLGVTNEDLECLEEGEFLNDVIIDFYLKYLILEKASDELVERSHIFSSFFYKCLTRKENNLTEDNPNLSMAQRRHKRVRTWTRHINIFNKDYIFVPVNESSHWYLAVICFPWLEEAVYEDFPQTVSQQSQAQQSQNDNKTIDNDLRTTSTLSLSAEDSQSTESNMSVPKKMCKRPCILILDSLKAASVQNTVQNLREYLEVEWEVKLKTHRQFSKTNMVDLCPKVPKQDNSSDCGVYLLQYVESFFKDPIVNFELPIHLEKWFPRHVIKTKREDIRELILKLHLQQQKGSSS
SENP8 block-1: SENP8 (human) protease inhibition. recombinant SENP8, Nedd8 substrate fluorescence. inhibition, % at 20 µM. actives 0.64% (n = 360,000). AID 602440; in the data active = inhibition mostly above about 40%, no sharp cut-off; inactive = mostly below about 27%
Target sequence (Q96LD8 whole entry, looked up): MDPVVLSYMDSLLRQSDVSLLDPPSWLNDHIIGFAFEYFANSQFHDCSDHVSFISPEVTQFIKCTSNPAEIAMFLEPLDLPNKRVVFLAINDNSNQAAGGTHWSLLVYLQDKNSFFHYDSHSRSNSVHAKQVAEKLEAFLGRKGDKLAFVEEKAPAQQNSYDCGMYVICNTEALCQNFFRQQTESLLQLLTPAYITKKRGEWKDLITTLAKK
Apaf1 inhib: inhibitors of human Apaf-1 apoptosome; actives 0.71% (n = 330,000); reconstituted apoptosome caspase-3 activity, DEVD-Rh110 fluorescence; inhibition, % at 20 µM; O14727; active = inhibition of at least 40% at 20 µM
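Material: biochemical Apaf-1 apoptosome reconstitution. Medium: Hepes buffer, pH 7.5. Also added: cytochrome c activation, bis-DEVD rhodamine 110 substrate. Timing: 30 min compound preincubation, 50 min activation, room temperature. Measured by: rhodamine 110 fluorescence at Ex 480/Em 540 nm.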
SENP8 block-2: inhibitors of human SENP8 protease | Q96LD8 | purified SENP8, Z-RLRGG-aminoluciferin cleavage, luminescence | inhibition, % at 10 µM | AID 2540 | actives 1.2% (n = 330,000); in the data active = inhibition above about 50%
SENP6 inh: inhibitors of human SENP6 protease; Q9GZR1; Recombinant SENP6 catalytic domain, aminoluciferin luminescence; inhibition, % at 10 µM; actives 1.8% (n = 330,000);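 active = inhibition above about 50% at the single tested dose, limit read from the data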
UBC13 inh: blocks human UBC13 polyubiquitin chain formation; actives 0.47% (n = 330,000); inhibition, % at 20 µM; TR-FRET; AID 485273; in the data active = inhibition above about 45%, passing the limit was not always enough; inconclusive = no clear call, values can overlap the other calls
Casp3 counter: counter-screen for UBC13 inhibitors: human caspase-3 inhibition | inhibition, % at 20 µM | shares compounds with UBC13 inh | AID 488856 | Recombinant caspase-3, Caspase-Glo 3/7 luminescence, 60 min | actives 4% (n = 1,400);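 active = mean inhibition across replicates above about 26%, limit read from the data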
UBC13 conf: human UBC13 polyubiquitin inhibition, confirmed; UBC13 polyubiquitination, TR-FRET, biochemical; inhibition, % at 10 µM; actives 68% (n = 1,400); AID 488859; shares compounds with UBC13 inh; in the data active = inhibition above about 45%; inconclusive = no clear call, values can overlap the other calls
Numbers stand for hits. Hits are enriched below; roughly 3% of the tested compounds scored in any of these assays.

Screening Cc1ccc(S(=O)(=O)N2CCC(C(=O)NCCN3CCOCC3)CC2)cc1 returned SENP8 block-1 inactive.
`COc1cccc(-c2nn(C)c3sc(C(=O)NCCCN(C)Cc4ccccc4)cc23)c1` gave SENP7 inh inactive, SENP8 block-1 inactive, Apaf1 inhib inactive, SENP8 block-2 inactive, SENP6 inh inactive, UBC13 inh 53, Casp3 counter inactive and UBC13 conf 59.
`CCCCN(C)CCNC(=O)c1cc2c(-c3cccc(OC)c3)nn(C)c2s1` gave SENP7 inh inactive, SENP8 block-1 inactive, Apaf1 inhib inactive, SENP8 block-2 inactive, SENP6 inh inactive, UBC13 inh 46, Casp3 counter inactive and UBC13 conf inactive.
`C#CCOCCOCCOCCNc1nc(N2CCN(C(=O)CCCCCCCCCCNC(=O)[C@H]([C@@H](C)CC)n3cc(CCCCCN)nn3)CC2)nc(N2CCN(C(=O)CCCCCCCCCCNC(=O)[C@H]([C@@H](C)CC)n3cc(CCCCN=C(N)N)nn3)CC2)n1` gave SENP7 inh inactive, SENP8 block-1 inactive, Apaf1 inhib 71, SENP8 block-2 inactive, SENP6 inh inactive, UBC13 inh 125, Casp3 counter inactive and UBC13 conf 128.
Screening COc1ccccc1OCCNC(=O)C1CC(=O)N(Cc2ccc(C)cc2)C1 (centres undefined) returned SENP7 inh inactive, SENP8 block-1 inactive, Apaf1 inhib inactive, SENP8 block-2 inactive, SENP6 inh inactive and UBC13 inh inactive.
Screening Cc1cccc(C)c1N1C(=O)c2ccccc2NC(=O)C1C(=O)Nc1ccc(N2CCOCC2)cc1 (centres undefined) returned SENP8 block-1 inactive.
Screening COc1ccc(C)c2sc(N(CCCN(C)C)C(=O)c3ccc(S(=O)(=O)N(C)C)cc3)nc12 returned SENP7 inh inactive, SENP8 block-1 inactive, Apaf1 inhib inactive, SENP8 block-2 inactive, SENP6 inh inactive, UBC13 inh 49, Casp3 counter inactive and UBC13 conf 54.
CCCNC(=O)C1(C)CCCN(C(=O)c2cccc(Cl)c2)C1 (centres undefined) was read as SENP8 block-1 inactive.
Cc1ccc(NC(=O)C[n+]2ccn(C3=C([O-])c4ccccc4C3=O)c2)cc1 was read as SENP7 inh inactive, SENP8 block-1 inactive, Apaf1 inhib inactive, SENP8 block-2 inactive, SENP6 inh inactive, UBC13 inh 74.0, Casp3 counter inactive and UBC13 conf 65.3.
Screening CCCCNc1c(-c2ccc(OC)c(SC3CCCCC3)c2)nc2cc(C)ccn12 returned SENP7 inh inactive, SENP8 block-1 inactive, Apaf1 inhib inactive, SENP8 block-2 inactive, SENP6 inh inactive, UBC13 inh 49.9, Casp3 counter inactive and UBC13 conf inactive.
For Cc1ccc2oc(C(=O)Nc3nonc3C)c(C)c2c1 the results were SENP7 inh inactive, SENP8 block-1 inactive, Apaf1 inhib inactive, SENP8 block-2 inactive, SENP6 inh inactive and UBC13 inh inactive.
COC(=O)c1c(-c2ccc(OC)cc2)oc2ccc(-c3cc(OC)c(OC)c(OC)c3)cc12 was read as SENP7 inh inactive, SENP8 block-1 inactive, Apaf1 inhib inactive, SENP8 block-2 inactive, SENP6 inh inactive, UBC13 inh 52, Casp3 counter inactive and UBC13 conf inconclusive.
For COc1ccccc1NS(=O)(=O)c1cccc(C(=O)NNC(=O)c2ccc(Cl)nc2)c1 the results were SENP7 inh inactive, SENP8 block-1 inactive, Apaf1 inhib inactive, SENP8 block-2 inactive, SENP6 inh inactive, UBC13 inh 45, Casp3 counter inactive and UBC13 conf inactive.
`CN(C)CCCn1cnc2c(c1=N)C(c1ccccc1)c1ccc3ccccc3c1O2` (centres undefined) gave SENP7 inh inactive, SENP8 block-1 inactive, Apaf1 inhib inactive, SENP8 block-2 inactive, SENP6 inh inactive, UBC13 inh 70.9, Casp3 counter inactive and UBC13 conf 82.1.
`COc1cc(C)nc(N2CCC(C(=O)NCC3CCCO3)CC2)n1` (centres undefined) gave SENP7 inh inactive, SENP8 block-1 inactive, Apaf1 inhib inactive, SENP8 block-2 inactive, SENP6 inh inactive and UBC13 inh inactive.
`CCCCC1C(=O)N(c2ccccc2)N(c2ccccc2)C1=O` gave SENP7 inh inactive, SENP8 block-1 inactive, Apaf1 inhib inactive, SENP8 block-2 inactive, SENP6 inh inactive and UBC13 inh inactive.
Screening COc1cc(N)c(Cl)cc1C(=O)N[C@H]1CCN(CCCOc2ccc(F)cc2)C[C@H]1OC returned SENP7 inh inactive, SENP8 block-1 inactive, Apaf1 inhib inactive, SENP8 block-2 inactive, SENP6 inh inactive, UBC13 inh 68, Casp3 counter inactive and UBC13 conf 59.
Cc1nn(CC(=O)Nc2cc(S(=O)(=O)N3CCOCC3)ccc2Cl)c(C)c1[N+](=O)[O-] was read as SENP7 inh inactive, SENP8 block-1 inactive, Apaf1 inhib inactive, SENP8 block-2 inactive, SENP6 inh inactive and UBC13 inh inactive.
For CCc1cc(C(=O)c2ccc(Br)cc2)c(NC(=O)CN(CC)CC)s1 the results were SENP7 inh inactive, SENP8 block-1 inactive, Apaf1 inhib inactive, SENP8 block-2 inactive, SENP6 inh inactive and UBC13 inh inactive.
`O=C(CCN1C(=O)/C(=C/c2ccccc2Cl)SC1=S)NCCCN1CCOCC1` gave SENP7 inh inactive, SENP8 block-1 inactive, Apaf1 inhib inactive, SENP8 block-2 inactive, SENP6 inh inactive, UBC13 inh 45.0, Casp3 counter inactive and UBC13 conf 61.3.
`CCNC(=S)N=Nc1c(O)[nH]c2ccc([N+](=O)[O-])cc12` gave SENP7 inh inactive, SENP8 block-1 inactive, Apaf1 inhib inactive, SENP8 block-2 inactive, SENP6 inh inactive, UBC13 inh 45, Casp3 counter inactive and UBC13 conf 60.
Screening C#CCOCCOCCOCCNc1nc(N2CCN(C(=O)[C@H]([C@@H](C)CC)n3cc([C@@H](N)Cc4ccc(O)cc4)nn3)CC2)nc(N2CCN(C(=O)[C@H](Cc3ccc(O)cc3)n3cc([C@@H](N)C(C)CC)nn3)CC2)n1 (some centres undefined) returned SENP7 inh inactive, SENP8 block-1 inactive, Apaf1 inhib inactive, SENP8 block-2 inactive, SENP6 inh inactive, UBC13 inh 64, Casp3 counter inactive and UBC13 conf 57.
Cc1cc(Nc2ccccc2)nc(NCc2ccccc2)n1 was read as SENP7 inh inactive, SENP8 block-1 inactive, Apaf1 inhib inactive, SENP8 block-2 inactive, SENP6 inh inactive, UBC13 inh 45.7, Casp3 counter inactive and UBC13 conf 49.6.
CCOc1ccc(C(=O)Nc2ccccc2-c2ccccc2)cc1Cl was read as SENP7 inh inactive, SENP8 block-1 inactive, Apaf1 inhib inactive, SENP8 block-2 inactive, SENP6 inh inactive and UBC13 inh inconclusive.
`CC(C)(c1ccccc1)c1ccc(OCC(O)CNC2CCN(Cc3ccccc3)CC2)cc1` (centres undefined) gave SENP7 inh inactive, SENP8 block-1 inactive, Apaf1 inhib inactive, SENP8 block-2 inactive, SENP6 inh inactive, UBC13 inh 63, Casp3 counter inactive and UBC13 conf 70.
Screening CC(C)c1nnc(NC(=O)CCC(=O)NC2CC2)s1 returned SENP7 inh inactive, SENP8 block-1 inactive, Apaf1 inhib inactive, SENP8 block-2 inactive, SENP6 inh inactive and UBC13 inh inactive.

From PubChem BioAssay
